The values below come from PubChem BioAssay.

SMILES strings stand for the structures. Activity calls are given as the source filed them.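 How the source made its calls, unless noted: active means visual image review flags a hit and inhibition of aggregation exceeds 20%; inconclusive means visual hit but inhibition at or below 20%; inactive means no hit on visual image review.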

The nature of assay [1]: inhibitors of TNFa-induced NFkB p65 translocation, primary screen, imaging, HUVEC, MLSMR starter and 10KST1 sets (AID 438;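 active means inhibition above 20% together with a positive visual image hit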;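 further: compound added about 3h40 before a 20 min TNFalpha stimulation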;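 on inhibition: signal is the nuclear over cytoplasmic p65 intensity ratio per well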). Conditions: HUVEC TNFa-induced p65 nuclear translocation; cell count: measured here: nuclei count (cytotoxicity indicator), at 2.08 µM; inhibition: at 2 µM, stronger effect = higher value, 0% TNFa-plus-vehicle, 100% no-TNFa wells.
Assay [2] can be described thus: inhibitors of mutant huntingtin aggregation, primary screen, imaging, exon1htt(103Q)mCFP cells, high-content imaging (AID 483).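 Further: compound exposure lasted 3 days before fixation.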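 On nuclei count: percent of the per-plate median nuclei count of sample wells.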 Conditions: exon1htt(103Q)mCFP cell line, aggregate imaging, at 2 µM; inhibition of aggregation: stronger effect = higher value; nuclei count: measured here: cell count, toxicity.
Assay [3] can be described thus: inhibitors of E-selectin induction by TNFa, primary screen, imaging, HUVEC, immunofluorescence, MLSMR starter and 10KST1 sets (AID 487;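 active means visually confirmed hit in the image check and inhibition above 20%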;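 on inhibition: signal is fraction of cell area covered by stained E-selectin grains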;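 on nuclei count: 100% = median nuclei count of all wells on the same plate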). Conditions: HUVEC TNFalpha-induced E-selectin immunofluorescence imaging, at 2 µM; inhibition: stronger effect = higher value; nuclei count: measured here: cell number, toxicity.
Assay [4] deals with Voltage-gated potassium channel subunit beta-2 (Rattus norvegicus) (UniProt P62483). Kind of assay: KvBeta enzyme negative modulators, primary screen, biochemical, NADPH fluorescence (AID 622;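 active means fluorescence slope higher than the sample average by over 3 SD, cut at about -0.22 in these data, passing the limit was not always enough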;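 further: slope of raw intensity against log time taken from 70 to 1610 s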). Conditions: recombinant KvBeta, 4-cyanobenzaldehyde reduction, at 10 µM, stronger effect = higher value.
Voltage-gated potassium channel subunit beta-2 (Rattus norvegicus), sequence (P62483 whole entry, looked up): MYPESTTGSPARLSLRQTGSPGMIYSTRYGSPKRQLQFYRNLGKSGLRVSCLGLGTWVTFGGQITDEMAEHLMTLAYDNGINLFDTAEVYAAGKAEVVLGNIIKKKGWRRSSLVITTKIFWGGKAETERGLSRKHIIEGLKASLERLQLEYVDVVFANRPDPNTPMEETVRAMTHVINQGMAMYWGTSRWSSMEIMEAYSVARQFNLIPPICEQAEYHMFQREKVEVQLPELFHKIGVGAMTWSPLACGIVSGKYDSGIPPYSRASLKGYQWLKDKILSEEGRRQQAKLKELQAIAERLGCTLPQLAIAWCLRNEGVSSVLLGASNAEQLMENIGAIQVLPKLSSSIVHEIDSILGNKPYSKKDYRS
The target is the same in assay [5]. The assay is described as follows: KvBeta positive modulators, primary screen, biochemical, NADPH fluorescence (AID 623;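 active means NADPH fluorescence slope more negative than the mean of all samples by about 3 SD, 99.7% confidence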;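 further: fluorescence intensity change per second fitted from 20 to 320 s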). The settings on record: Recombinant KvBeta, NADPH fluorescence decrease slope, 10 min; at 10 µM; stronger effect = lower value.
Assay [6] concerns the target Muscarinic acetylcholine receptor M4 (Homo sapiens) (UniProt P08173). The assay is described as follows: compounds altering M4/GIRK thallium flux, either direction, primary screen, M4 allosteric agonist project, cell-based, HEK293 M4/GIRK, BTC-AM (AID 625;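 active means fluorescence slope after compound addition differing from the mean of all tested samples at 99.7% confidence, mostly higher but some lower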;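 further: thallium influx through GIRK channels coupled to M4 in HEK293 cells with BTC-AM dye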). Conditions: at 10 µM, actives lie on both sides. In short, it runs like this:
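Assay system: HEK293 cells with M4 receptor and GIRK channels / Controls: carbachol and DMSO controls / Schedule: 1 h dye loading, 2 min kinetic read / Technique: kinetic fluorescence with BTC-AM dye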

The nature of assay [7]: inhibitors of Sendai virus-induced IRF3 signaling, primary screen, TLR/RLR signaling modifier project, cell-based, Sendai virus stimulus, luciferase, 10K MLSCN set (AID 602276;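 active means inhibition at or above 50% at 10 µM; inactive means inhibition below 50%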;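 further: firefly luciferase from ISG56 promoter only with Renilla not read in this screen; 0% = Sendai virus plus DMSO and 100% = medium plus DMSO without virus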). The settings on record: HEK293 RL24 IRF3 luciferase reporter, at 10 µM, stronger effect = higher value. Background: Reporter assays use an easily measured gene product as a stand-in for the process of interest.

Assay [8] can be described thus: inhibitors of poly I:C-induced TLR3 signaling, primary screen, cell-based, poly I:C stimulus, luciferase, 10K MLSCN set (AID 602277;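 active means inhibition of the reporter signal at or above 50%; inactive means inhibition below 50%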). Conditions: HEK293-TLR3 RL24 IRF3 luciferase reporter, at 10 µM, stronger effect = higher value.

Muscarinic acetylcholine receptor M4 (Homo sapiens), sequence (P08173 whole entry, looked up): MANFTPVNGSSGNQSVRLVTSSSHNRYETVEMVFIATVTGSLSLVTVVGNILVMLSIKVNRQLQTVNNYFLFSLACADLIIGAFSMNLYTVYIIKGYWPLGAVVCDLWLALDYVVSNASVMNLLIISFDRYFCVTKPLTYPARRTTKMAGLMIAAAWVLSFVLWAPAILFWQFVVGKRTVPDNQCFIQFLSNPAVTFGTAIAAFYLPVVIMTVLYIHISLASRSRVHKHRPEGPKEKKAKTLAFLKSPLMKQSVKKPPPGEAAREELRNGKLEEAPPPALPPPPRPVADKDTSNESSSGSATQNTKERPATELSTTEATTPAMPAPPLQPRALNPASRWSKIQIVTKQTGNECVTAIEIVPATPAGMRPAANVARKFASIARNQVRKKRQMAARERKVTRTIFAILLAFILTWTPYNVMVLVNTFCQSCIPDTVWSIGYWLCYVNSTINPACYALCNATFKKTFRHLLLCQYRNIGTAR

For orientation: inhibition means the change of the read-out against control, counted positive when it falls. As for `O=C(O)c1cccc(CN2C(=O)SC(Nc3ccccc3)C2=O)c1` (centres undefined), the cell count in assay [1] is 510. For the same molecule, the inhibition is 3.6% (inactive) in assay [1], 39.4% (inactive) in assay [3], 8.76% (inactive) in assay [7] and 18.9% (inactive) in assay [8]. Besides, the inhibition of aggregation in assay [2] is 5.6% (inactive). Moreover, the nuclei count in assay [2] and in assay [3] was 108% throughout. For the same molecule, the figures for the fluorescence slope in assay [4] and in assay [6] were -0.405 (inactive) and 0.00521 (inactive), respectively. Moreover, the NADPH fluorescence slope in assay [5] was 6.9e-06 (inactive).
With `CCCn1cnc2c(c1=O)c1nc3ccccc3nc1n2Cc1ccccc1OC`, the cell count in assay [1] is 499. Moreover, the inhibition in assay [1] was -7.5% (inactive); in assay [3], -68.4% (inactive); in assay [7] it was -9.22% (inactive); in assay [8], 101% (active). In assay [2], the inhibition of aggregation is 4.9% (inactive). Moreover, the nuclei count in assay [2] was 95%; in assay [3], 130%. In addition, the results for the fluorescence slope in assay [4] and in assay [6] were -0.483 (inactive) and 0.00653 (inactive), respectively. The NADPH fluorescence slope in assay [5] was -1.8e-05 (inactive).
As to `COc1ccc(NCc2nnc(SCC(=O)Nc3cc(C)cc(C)c3)o2)cc1`, the cell count in assay [1] is 396. Moreover, the inhibition in assay [1] is -1.1% (inactive); in assay [3] it was 36.7% (inactive); in assay [7], 11% (inactive); in assay [8] it was 22.6% (inactive). For the same molecule, the inhibition of aggregation in assay [2] is 8.7% (inactive). Further, the nuclei count in assay [2] came to 101%; in assay [3] it was 79.5%. In addition, the fluorescence slope in assay [4] was -0.4 (inactive); in assay [6] it was 0.00688 (inactive). In addition, the NADPH fluorescence slope in assay [5] was -0.000139 (inactive).
In the case of `COc1ccccc1OCc1ccc(C(=O)NC(C)(C)C)o1`, the cell count in assay [1] was 735. In addition, the inhibition in assay [1] was -5.5% (inactive); in assay [3] it was -20.5% (inactive); in assay [7], -16.1% (inactive); in assay [8] it was -22.5% (inactive). The inhibition of aggregation in assay [2] was 0.6% (inactive). The nuclei count in assay [2] was 62.4%; in assay [3], 112%. Besides, the fluorescence slope was -0.601 (inactive) in assay [4] and 0.00541 (inactive) in assay [6]. The NADPH fluorescence slope in assay [5] was 5.2e-05 (inactive).
With `Cc1cc(C(F)F)n2ncc(C(=O)NC3CCCCCC3)c2n1`, in assay [1], the cell count is 354. The inhibition in assay [1] was 0% (inactive); in assay [3], 1.4% (inactive); in assay [7] it was 15.9% (inactive); in assay [8], 15.5% (inactive). Further, the inhibition of aggregation in assay [2] is -4.8% (inactive). The nuclei count in assay [2] is 106%; in assay [3], 113%. The fluorescence slope is -0.569 (inactive) in assay [4] and 0.00445 (inactive) in assay [6]. Besides, the NADPH fluorescence slope in assay [5] was -7.1e-05 (inactive).
Regarding `O=C1c2ccccc2C(=O)N1Cc1nc2ccccc2c(=O)n1CCN1CCOCC1`, the cell count in assay [1] was determined as 383. For the same molecule, the inhibition in assay [1] was -10.3% (inactive); in assay [3] it was -48.6% (inactive); in assay [7], 14.9% (inactive); in assay [8] it was 12.8% (inactive). Further, the inhibition of aggregation in assay [2] was -11.3% (inactive). Besides, the nuclei count came out at 85.7% in assay [2] and 160% in assay [3]. Besides, the fluorescence slope in assay [4] was -0.521 (inactive); in assay [6], 0.0047 (inactive). Also, the NADPH fluorescence slope in assay [5] was 1.6e-05 (inactive).
In the case of `Cc1ccc(NC(=O)Cn2cccc2)cc1Cl`, the cell count in assay [1] is 655. In addition, the inhibition in assay [1] is -12.9% (inactive); in assay [3] it was -4.1% (inactive); in assay [7], 8.59% (inactive); in assay [8], -12.8% (inactive). The inhibition of aggregation in assay [2] was 7% (inactive). Moreover, the results for the nuclei count in assay [2] and in assay [3] were 115% and 103%, respectively. In addition, the fluorescence slope in assay [4] was -0.324 (inactive); in assay [6], 0.00925 (inactive). Moreover, the NADPH fluorescence slope in assay [5] is -5.7e-05 (inactive).
`O=C(Nc1ccc(N2CCOCC2)cc1)Nc1ccc2nc(-c3ccco3)c(-c3ccco3)nc2c1`: the cell count in assay [1] came to 695. Moreover, the inhibition in assay [1] was -0.7% (inactive); in assay [3] it was -177% (inactive); in assay [7], 38.7% (inactive); in assay [8], 0.682% (inactive). For the same molecule, the inhibition of aggregation in assay [2] was -8.6% (inactive). The nuclei count in assay [2] worked out at 98.1%; in assay [3], 140%. In addition, the fluorescence slope in assay [4] is -0.516 (inactive); in assay [6], 0.00225 (inactive). Moreover, in assay [5], the NADPH fluorescence slope was -5.3e-05 (inactive).
As for `Cc1ccc(-c2cc(C(F)F)nc(N3CCC(C)CC3)n2)cc1`, the cell count in assay [1] stood at 653. The inhibition in assay [1] was -35.4% (inactive); in assay [3], -81.9% (inactive); in assay [7], 4.72% (inactive); in assay [8] it was -1.99% (inactive). The inhibition of aggregation in assay [2] is -11.6% (inactive). The nuclei count is 102% in assay [2] and 117% in assay [3]. The figures for the fluorescence slope in assay [4] and in assay [6] were -0.432 (inactive) and 0.00777 (inactive), respectively. In assay [5], the NADPH fluorescence slope was -1.2e-05 (inactive).
On to `CCOC(=O)N1CCN(C(=O)c2ccc3c(=O)n(CCc4ccccc4)c(=O)[nH]c3c2)CC1`, for which, in assay [1], the cell count was found to be 784. In addition, the inhibition in assay [1] was -7.8% (inactive); in assay [3], -60% (inactive); in assay [7], -16.4% (inactive); in assay [8] it was -40% (inactive). Also, the inhibition of aggregation in assay [2] is 5.4% (inactive). Further, the nuclei count was 111% in assay [2] and 115% in assay [3]. The results for the fluorescence slope in assay [4] and in assay [6] were -0.307 (inactive) and 0.00774 (inactive), respectively. In addition, the NADPH fluorescence slope in assay [5] is 4.7e-06 (inactive).
Take `COc1ccc(OC)c(NC(=O)CSc2ncccc2C(=O)O)c1`: the cell count in assay [1] turned out to be 409. In addition, the inhibition in assay [1] is 0% (inactive); in assay [3] it was -120% (inactive); in assay [7], -1.78% (inactive); in assay [8], 9.5% (inactive). Moreover, the inhibition of aggregation in assay [2] was -10.4% (inactive). The nuclei count in assay [2] came to 7.1%; in assay [3], 125%. Further, the fluorescence slope in assay [4] is -0.495 (inactive); in assay [6], 0.00462 (inactive). Moreover, the NADPH fluorescence slope in assay [5] was -0.000268 (inactive).
As to `CC1(C)CC(=O)C=C(Nc2ccc(F)cc2)C1`, the cell count in assay [1] amounted to 454. Besides, the inhibition in assay [1] was 10.9% (inactive); in assay [3] it was -20% (inactive); in assay [7] it was -2.98% (inactive); in assay [8], 13.6% (inactive). Further, the inhibition of aggregation in assay [2] is 3.9% (inactive). For the same molecule, the nuclei count in assay [2] came out at 99.5%; in assay [3], 109%. Also, the fluorescence slope in assay [4] is -0.607 (inactive); in assay [6], 0.00469 (inactive). Moreover, the NADPH fluorescence slope in assay [5] is 3.1e-05 (inactive).
For `Cc1cc(C)n(CCCNC(=O)c2ccc3c(c2)NC(=O)CS3)n1`, the cell count in assay [1] turned out to be 722. In addition, the inhibition in assay [1] is -0.6% (inactive); in assay [3], 10.7% (inactive); in assay [7] it was 14.3% (inactive); in assay [8] it was 28.3% (inactive). Further, in assay [2], the inhibition of aggregation was -34.8% (inactive). Moreover, the figures for the nuclei count in assay [2] and in assay [3] were 87.8% and 106%, respectively. Besides, the fluorescence slope in assay [4] was -0.416 (inactive); in assay [6], 0.00708 (inactive). The NADPH fluorescence slope in assay [5] is -1.2e-05 (inactive).
As for `O=C(c1ccc(S(=O)(=O)N2CCOCC2)cc1)N1CCc2ccccc2C1`, the cell count in assay [1] was found to be 401. Also, the inhibition in assay [1] is -1% (inactive); in assay [3], -103% (inactive); in assay [7], 25.2% (inactive); in assay [8] it was 18.8% (inactive). For the same molecule, the inhibition of aggregation in assay [2] was -27.5% (inactive). The nuclei count amounted to 103% in assay [2] and 118% in assay [3]. Moreover, the results for the fluorescence slope in assay [4] and in assay [6] were -0.469 (inactive) and 0.00485 (inactive), respectively. Further, in assay [5], the NADPH fluorescence slope is -1.3e-05 (inactive).
